# In ChEMBL document CHEMBL4043170, “1-Acetyl-5-phenyl-1H-pyrrol-3-ylacetate: An aldose reductase inhibitor for the treatment of diabetic nephropathy” (Bioorg Med Chem Lett, 2017):
# pIC50: −log10 of the molar value. Calls of active or inactive are those of the source. The calls are words filed in the database; no cut-off is given here.
# What was measured:
# Rattus norvegicus [1] = test: Antidiabetic activity in STZ-induced diabetic nephropathy Wistar rat model assessed as increase in total superoxide dismutase level at 40 to 160 mg/kg administered daily for 8 weeks measured up to 8 weeks by ELISA; format: functional, organism-based
# Procedure, shortened: (§1)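 Male Wistar rats (300±50 g), adapted under specific pathogen-free conditions with free access to food and water. STZ diabetic nephropathy counted if blood glucose ≥13.88 mM with raised urinary microalbumin. Groups: saline, untreated DN, 40, 80 or 160 mg/kg, and reference inhibitor 100 mg/kg. Dosed daily for eight weeks. Urine and blood sampled at weeks 2, 4, 6 and 8. Mean ± SD, n = 8.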
# HBZY-1 [2] = test: Cytoprotective activity against HG-induced cell death in rat HBZY-1 cells assessed as […] by measuring early apoptotic cells at 0.9 uM by Annexin V-FITC/propidium iodide staining-based flow cytometric analysis (reference value: 8.13%); format: functional
# Rattus norvegicus [3] = test: Antidiabetic activity in STZ-induced diabetic nephropathy Wistar rat model assessed as reduction in blood glucose level at 40 to 160 mg/kg administered daily for 8 weeks measured up to 8 weeks by ELISA; format: functional, organism-based; procedure, shortened: as §1
# HBZY-1 [4] = test: Cytoprotective activity against HG-induced cell death in rat HBZY-1 cells at 0.3 to 0.9 uM after 24 to 96 hrs by MTT assay; format: functional, cell-based
# [5] = biological target: Aldo-keto reductase family 1 member B1 (Homo sapiens) (UniProt P15121); test: Uncompetitive inhibition of recombinant human AR at 60 to 140 nM in presence of various concentrations of DL-glyceraldehyde by Lineweaver-Burk plot analysis
# HBZY-1 [6] = test: Cytoprotective activity against HG-induced cell death in rat HBZY-1 cells assessed as […] at 0.3 uM by Annexin V-FITC/propidium iodide staining-based flow cytometric analysis (reference value: 2.83); format: functional
# Rattus norvegicus [7] = test: Antidiabetic activity in STZ-induced diabetic nephropathy Wistar rat model assessed as increase in total antioxidant capacity at 40 to 160 mg/kg administered daily for 8 weeks measured up to 8 weeks by ELISA; format: functional, organism-based; procedure, shortened: as §1
# Rattus norvegicus [8] = test: Antidiabetic activity in STZ-induced diabetic nephropathy Wistar rat model assessed as increase in catalase level at 40 to 160 mg/kg administered daily for 8 weeks measured up to 8 weeks by ELISA; format: functional, organism-based; procedure, shortened: as §1
# HBZY-1 [9] = test: Cytoprotective activity against HG-induced cell death in rat HBZY-1 cells at 0.9 uM after 24 to 96 hrs by MTT assay; format: functional, cell-based
# Rattus norvegicus [10] = test: Antidiabetic activity in STZ-induced diabetic nephropathy Wistar rat model assessed as decrease in collagen 4 level at 40 to 160 mg/kg administered daily for 8 weeks measured up to 8 weeks by ELISA
# HBZY-1 [11] = test: Cytoprotective activity against HG-induced cell death in rat HBZY-1 cells assessed as […] at 0.6 uM by Annexin V-FITC/propidium iodide staining-based flow cytometric analysis (reference value: 2.83); format: functional
# HBZY-1 [12] = test: Cytoprotective activity against HG-induced cell death in rat HBZY-1 cells assessed as increase in apoptosis by measuring late apoptotic cells at 0.9 uM by Annexin V-FITC/propidium iodide staining-based flow cytometric analysis (reference value: 18.81%); format: functional
# HBZY-1 [13] = test: Cytoprotective activity against HG-induced cell death in rat HBZY-1 cells assessed as […] at 0.9 uM by Annexin V-FITC/propidium iodide staining-based flow cytometric analysis (reference value: 2.83); format: functional
# Rattus norvegicus [14] = test: Antidiabetic activity in STZ-induced diabetic nephropathy Wistar rat model assessed as decrease in laminin level at 40 to 160 mg/kg administered daily for 8 weeks measured up to 8 weeks by ELISA
# HBZY-1 [15] = test: Cytoprotective activity against HG-induced cell death in rat HBZY-1 cells assessed as increase in apoptosis by measuring late apoptotic cells at 0.6 uM by Annexin V-FITC/propidium iodide staining-based flow cytometric analysis (reference value: 18.81%); format: functional
# HBZY-1 [16] = test: Downregulation of laminin levels in rat HBZY-1 cells at 0.3 to 0.9 uM by Western blot analysis; format: functional, cell-based
# Rattus norvegicus [17] = test: Antidiabetic activity in STZ-induced diabetic nephropathy Wistar rat model assessed as increase in glutathione level at 40 to 160 mg/kg administered daily for 8 weeks measured up to 8 weeks by ELISA; format: functional, organism-based; procedure, shortened: as §1
# HBZY-1 [18] = test: Cytoprotective activity against HG-induced cell death in rat HBZY-1 cells assessed as […] by measuring late apoptotic cells at 0.3 uM by Annexin V-FITC/propidium iodide staining-based flow cytometric analysis (reference value: 18.81%); format: functional
# Rattus norvegicus [19] = test: Antidiabetic activity in STZ-induced diabetic nephropathy Wistar rat model assessed as reduction in urinary microalbumin level at 40 to 160 mg/kg administered daily for 8 weeks measured up to 8 weeks by ELISA; format: functional, organism-based; procedure, shortened: as §1
# HBZY-1 [20] = test: Cytoprotective activity against HG-induced cell death in rat HBZY-1 cells assessed as […] by measuring early apoptotic cells at 0.6 uM by Annexin V-FITC/propidium iodide staining-based flow cytometric analysis (reference value: 8.13%); format: functional
# Rattus norvegicus [21] = test: Protection against […] in Wistar rat model assessed as reduction in glomerular mesangial hyperplasia at 40 to 160 mg/kg administered daily for 8 weeks measured after 8 weeks by hematoxylin/eosin dye-based analysis; format: functional, organism-based; procedure, shortened: as §1
# HBZY-1 [22] = test: Cytoprotective activity against HG-induced cell death in rat HBZY-1 cells assessed as […] at 0.3 to 0.9 uM by Hoechst staining-based analysis; format: functional
# Procedure, shortened: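 HBZY-1 rat mesangial cells grown in low-glucose DMEM (5.56 mM) with 10% FBS at 37°C and 5% CO2. Pretreated, then exposed to 33 mM glucose. 1×10^4 cells seeded per well, fixed in 70% ethanol for 20 min at room temperature, and stained with Hoechst for 5 min. Imaged by fluorescence microscopy at 400×.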
# HBZY-1 [23] = test: Downregulation of collagen 4 levels in rat HBZY-1 cells at 0.3 to 0.9 uM by Western blot analysis; format: functional, cell-based
# [24] = biological target: Aldo-keto reductase family 1 member B1 (Rattus norvegicus, UniProt P07943); test: Inhibition of AR in Sprague-Dawley rat lens using DL-glyceraldehyde as substrate by spectrophotometric analysis
# Procedure, shortened: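 Inhibition is expressed relative to uninhibited enzyme activity, set as 100%. For the kinetic study, DL-glyceraldehyde was used at 0.083, 0.125, 0.25 and 1.0 mM. […] Results were analysed by Lineweaver-Burk double-reciprocal plots of 1/V against 1/S.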
# HBZY-1 [25] = test: Cytoprotective activity against HG-induced cell death in rat HBZY-1 cells assessed as […] by measuring early apoptotic cells at 0.3 uM by Annexin V-FITC/propidium iodide staining-based flow cytometric analysis (reference value: 8.13%); format: functional
# HBZY-1 [26] = test: Cytoprotective activity against HG-induced cell death in rat HBZY-1 cells assessed as […] by measuring early apoptotic cells at 10 uM by Annexin V-FITC/propidium iodide staining-based flow cytometric analysis (reference value: 8.13%); format: functional
# HBZY-1 [27] = test: Cytoprotective activity against HG-induced cell death in rat HBZY-1 cells assessed as increase in apoptosis by measuring late apoptotic cells at 10 uM by Annexin V-FITC/propidium iodide staining-based flow cytometric analysis (reference value: 18.18%); format: functional
smiles,measurement,setting,value
CC(=O)Oc1cc(-c2ccccc2)n(C(C)=O)c1,Activity,Rattus norvegicus [1],Active
same,Activity,HBZY-1 [2],9.97%
same,Activity,Rattus norvegicus [3],Active
same,Activity,HBZY-1 [4],Active
same,inhibition,[5],Active
same,fold change (FC),HBZY-1 [6],2.29
same,Activity,Rattus norvegicus [7],Active
same,Activity,Rattus norvegicus [8],Active
same,Activity,HBZY-1 [9],Active
same,Activity,Rattus norvegicus [10],Active
same,fold change (FC),HBZY-1 [11],2.07
same,Activity,HBZY-1 [12],8.45%
same,fold change (FC),HBZY-1 [13],1.93
same,Activity,Rattus norvegicus [14],Active
same,Activity,HBZY-1 [15],10.31%
same,Activity,HBZY-1 [16],Active
same,Activity,Rattus norvegicus [17],Active
same,Activity,HBZY-1 [18],13.67%
same,Activity,Rattus norvegicus [19],Active
same,Activity,HBZY-1 [20],5.66%
same,Activity,Rattus norvegicus [21],Active
same,Activity,HBZY-1 [22],Active
same,Activity,HBZY-1 [23],Active
same,pIC50,[24],7.65
same,Activity,HBZY-1 [25],8.18%
CC(/C=C1\SC(=S)N(CC(=O)O)C1=O)=C\c1ccccc1,Activity,HBZY-1 [26],8.98%
same,fold change (FC),HBZY-1 [13],1.81
same,Activity,HBZY-1 [27],8.31%
same,Activity,HBZY-1 [16],Active
same,Activity,HBZY-1 [23],Active
